Key:
HepG2 [1] = assay: Antiproliferative activity against human HepG2 cells after 48 hrs by MTT assay; format: functional, cell-based; conditions: HepG2, 48 h
In short: (§1)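 After 48 h, MTT (5 mg/mL in PBS) added, 4 h at 37 °C, DMSO added, absorbance read at 570 nm. IC50 is the 50% growth-inhibition concentration, mean of three independent experiments.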

[2] = Cytotoxicity against human LO2 cells after 48 hrs by MTT assay; format: cell-based; conditions: L02, 48 h; in short: as §1
HepG2 [3] = assay: Selectivity index, ratio of IC50 for human LO2 cells to human HepG2 cells
HepG2 [4] = assay: Induction of cell cycle arrest in human HepG2 cells assessed as accumulation at G0/G1 phase at IC50 after 24 hrs by propidium iodide staining-based flow cytometry (reference value: 67.5%); format: functional
HepG2 [5] = assay: Induction of cell cycle arrest in human HepG2 cells assessed as accumulation at S phase at IC50 after 24 hrs by propidium iodide staining-based flow cytometry (reference value: 16.1%); format: functional
HepG2 [6] = assay: Induction of cell cycle arrest in human HepG2 cells assessed as accumulation at G2/M phase at IC50 after 24 hrs by propidium iodide staining-based flow cytometry (reference value: 16.4%); format: functional
HepG2 [7] = assay: Induction of apoptosis in human HepG2 cells assessed as viable cells at IC50 after 4 hrs by annexin V-FITC/propidium iodide staining-based flow cytometry (reference value: 98.6%); format: functional
HepG2 [8] = assay: Induction of apoptosis in human HepG2 cells assessed as viable cells at IC50 after 24 hrs by annexin V-FITC/propidium iodide staining-based flow cytometry (reference value: 90.5%); format: functional
HepG2 [9] = assay: Induction of apoptosis in human HepG2 cells assessed as nectrotic cells at IC50 after 4 hrs by annexin V-FITC/propidium iodide staining-based flow cytometry (reference value: 0.46%); format: functional
HepG2 [10] = assay: Induction of apoptosis in human HepG2 cells assessed as nectrotic cells at IC50 after 24 hrs by annexin V-FITC/propidium iodide staining-based flow cytometry (reference value: 6.70%); format: functional
HepG2 [11] = assay: Induction of apoptosis in human HepG2 cells assessed as early apoptotic cells at IC50 after 4 hrs by annexin V-FITC/propidium iodide staining-based flow cytometry (reference value: 0.41%); format: functional
HepG2 [12] = assay: Induction of apoptosis in human HepG2 cells assessed as late apoptotic cells at IC50 after 4 hrs by annexin V-FITC/propidium iodide staining-based flow cytometry (reference value: 0.53%); format: functional
HepG2 [13] = assay: Induction of apoptosis in human HepG2 cells assessed as late apoptotic cells at IC50 after 24 hrs by annexin V-FITC/propidium iodide staining-based flow cytometry (reference value: 1.77%); format: functional
HepG2 [14] = assay: Induction of apoptosis in human HepG2 cells assessed as early apoptotic cells at IC50 after 24 hrs by annexin V-FITC/propidium iodide staining-based flow cytometry (reference value: 0.41%)
T-24 = assay: Induction of cell cycle arrest in human T24 cells assessed as accumulation at G2/M phase at 160 uM after 24 hrs by propidium iodide staining-based flow cytometry (reference value: 14.45%); format: functional
BGC-823 = assay: Induction of apoptosis in human BGC823 cells at 80 uM after 24 hrs by annexin V-FITC/propidium iodide staining-based flow cytometry (reference value: 1.5%); format: functional
LN-229 = assay: Induction of cell cycle arrest in human LNT229 cells assessed as accumulation at G2/M phase at 100 uM after 24 hrs by propidium iodide staining-based flow cytometry (reference value: 34%); format: functional

IC50 (HepG2 [1]) [µM]	SMILES	IC50 [2] [µM]	Ratio IC50 (HepG2 [3])	Activity (HepG2 [4]) [%]	Activity (HepG2 [5]) [%]	Activity (HepG2 [6]) [%]	Activity (HepG2 [7]) [%]	Activity (HepG2 [8]) [%]	Activity (HepG2 [9]) [%]	Activity (HepG2 [10]) [%]	Activity (HepG2 [11]) [%]	Activity (HepG2 [12]) [%]	Activity (HepG2 [13]) [%]	Activity (HepG2 [14]) [%]	Activity (T-24) [%]	Activity (BGC-823) [%]	Activity (LN-229) [%]
9	COC(=O)[C@H](C)NP(=O)(Oc1ccccc1)Oc1cc(OC(C)=O)c2c(=O)cc(-c3ccc(OC(C)=O)cc3)oc2c1 (some centres undefined)	22.2	2.467	11	16.4	72.6	89.02	85.42	3.58	9.88	0.45	6.95	3.4	1.31			
70.2	O=c1cc(-c2ccc(O)cc2)oc2cc(O)cc(O)c12 [APIGENIN]	> 100	>1.425												37.94		
> 100	O=c1c(-c2ccc(O)cc2)coc2cc(O)ccc12 [DAIDZEIN]	> 100														32.5	
> 100	O=c1c(-c2ccc(O)cc2)coc2cc(O)cc(O)c12 [GENISTEIN]	> 100															58
